In paper PMC5987874 (The Journal of General Physiology, 2018):
Positions count from the first letter of the chain named. “And” between values parts separate entries of the source, which are not always exact repeats. Identical values can stand only once. Like-named read-outs stand apart in the source and are kept apart here.

Tests used:
[1] = target: T1, human Hv1 E119H-H140A-H193A (Homo sapiens, UniProt Q96D96, E119H/H140A/H193A); assay: Whole-cell voltage clamp, Zn^2+ modulation of GAQ gating; assay type: cell-based
T1 sequence (Q96D96 1-273 E119H/H140A/H193A): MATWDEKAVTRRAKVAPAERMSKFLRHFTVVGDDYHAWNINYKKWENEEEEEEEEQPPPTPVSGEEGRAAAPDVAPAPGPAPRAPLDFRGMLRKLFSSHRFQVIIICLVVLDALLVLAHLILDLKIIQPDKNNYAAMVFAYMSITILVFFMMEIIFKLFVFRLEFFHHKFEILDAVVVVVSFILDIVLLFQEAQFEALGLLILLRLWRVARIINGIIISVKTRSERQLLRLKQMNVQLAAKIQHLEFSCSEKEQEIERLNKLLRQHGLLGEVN
In short: (§1)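 Whole-cell patch clamp at ~21°C. Pipette and bath (mM): ~80 TMA-MeSO3, 100 Bis-Tris, 8 HCl, pH 6.5, 310–320 mOsm. ZnCl2 was diluted into bath solution and applied by gravity superfusion, at least 2 min per change. Test step voltage was set per construct from its V0.5. G_STEP = end-of-step current/(V−V_REV). Effect = 1 − G_Zn/G_control, fitted to the Hill equation. IC50 and nH are means ± SEM from separate cells. ΔpIC50 was tested by unpaired t test, P<0.05.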

[2] = target: T2, human Hv1 D185H (D^3.61H) (Homo sapiens, UniProt Q96D96, D185H); assay: as above; assay type: cell-based
T2 sequence (Q96D96 1-273 D185H): T1 sequence (Q96D96 1-273 E119H/H140A/H193A) with H119E, A140H, D185H, A193H
In short: as §1

human Hv1 H140A-D185H = target: T3, human Hv1 H140A-D185H (Homo sapiens, UniProt Q96D96, D185H/H140A); assay: as above; assay type: cell-based
T3 sequence (Q96D96 1-273 H140A/D185H): T1 sequence (Q96D96 1-273 E119H/H140A/H193A) with H119E, D185H, A193H
In short: as §1

[3] = target: T4, human Hv1 H140A-D185H-H193A (Homo sapiens, UniProt Q96D96, D185H/H140A/H193A); assay: as above; assay type: cell-based
T4 sequence (Q96D96 1-273 H140A/D185H/H193A): T1 sequence (Q96D96 1-273 E119H/H140A/H193A) with H119E, D185H
In short: as §1

human Hv1 D112H = target: T5, human Hv1 D112H (Homo sapiens, UniProt Q96D96, D112H); assay: Whole-cell voltage clamp, Zn^2+ modulation of GAQ gating; assay type: cell-based
T5 sequence (Q96D96 1-273 D112H): T1 sequence (Q96D96 1-273 E119H/H140A/H193A) with D112H, H119E, A140H, A193H
In short: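 Zn2+ effect was read from tail current, not end-of-step current. Whole-cell recording at ~21°C with pH 6.5 pipette and bath solutions (mM: ~80 TMA-MeSO3, 100 Bis-Tris, 8 HCl). ZnCl2 was diluted in bath solution and gravity-superfused, at least 2 min per change. Concentration–response was fitted to the Hill equation, with IC50 values from separate cells. ΔpIC50 was compared by unpaired Student's t test, P<0.05.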

human Hv1 H140A-H193A = target: T6, human Hv1 H140A-H193A (Homo sapiens, UniProt Q96D96, H140A/H193A); conditions: double mutant; ref Ramsey et al., 2006; cited from earlier work
T6 sequence (Q96D96 1-273 H140A/H193A): T1 sequence (Q96D96 1-273 E119H/H140A/H193A) with H119E

[4] = VSTEP 120 mV, calculated as log (IC50)
[5] = read-out: IC50, fit of the mean data to a Hill function, Fig. 4D

- Mean ΔpIC50 = (pIC50_1 - pIC50_2) ([1]; E119H-H140A-H193A vs H140A-H193A, positive = increase in Zn^2+ potency): 2.4 and 2.39
- nH, fit of the mean data to a Hill function ([1]; Fig. 4A): 0.7
- Hill value ([1]; VSTEP 60 mV): 0.84
- pIC50 ([1]; VSTEP 60 mV, calculated as log (IC50)): 5.15
- change of Zn^2+ IC50 ([1]; from H140A-H193A to E119H-H140A-H193A): 2.4 fold
- IC50 ([1]; read-out: IC50, fit of the mean data to a Hill function, Fig. 4A): 7.6 µM
- IC50 ([1]; read-out: Mean IC50 @ VSTEP, VSTEP 60 mV, pH 6.5, mean of fits in separate cells): 7.3 µM
- nH, fit of the mean data to a Hill function ([2]; Fig. 4D): 0.6
- Hill value ([2]; VSTEP 120 mV): 0.77
- pIC50 [2, 4]: 5.38
- IC50 [2, 5]: 6.5 µM
- nH, fit of the mean data to a Hill function (human Hv1 H140A-D185H; Fig. 4D): 0.6
- Mean ΔpIC50 = (pIC50_1 - pIC50_2) (human Hv1 H140A-D185H; H140A-D185H vs D185H): −0.42
- Mean ΔpIC50 = (pIC50_1 - pIC50_2) (human Hv1 H140A-D185H; H140A-D185H vs H140A): 0.54
- Hill value (human Hv1 H140A-D185H; VSTEP 120 mV): 0.81
- pIC50 (human Hv1 H140A-D185H; [4]): −4.96
- IC50 (human Hv1 H140A-D185H; [5]): 18 µM
- Mean ΔpIC50 = (pIC50_1 - pIC50_2) ([3]; H140A-D185H-H193A vs H140A-H193A): 0.38
- Hill value ([3]; VSTEP 100 mV): 1.05
- pIC50 ([3]; VSTEP 100 mV, calculated as log (IC50)): −3.15
- Mean ΔpIC50 = (pIC50_1 - pIC50_2) (human Hv1 D112H; D112H vs WT): −2.1
- Hill value (human Hv1 D112H; VSTEP 130 mV, determined from tail current): 0.56
- pIC50 (human Hv1 D112H; VSTEP 130 mV, determined from tail current, calculated as log (IC50)): −2.96
- IC50 (human Hv1 D112H; read-out: Mean IC50 @ VSTEP, VSTEP 130 mV, pH 6.5, determined from tail current): 1140 µM
Compound: [Cl-].[Cl-].[Zn+2] [Zn^2+, ZnCl2]
- Zn^2+ sensitivity (human Hv1 H140A-H193A): essentially insensitive to submillimolar
